One assay deals with HCMV Pr (Human cytomegalovirus, UniProt P16753). Description: Dose-response kinetic assay of HCMV Pr with ACC tetrapeptide substrate. Format: biochemical. Particulars: read-out: HCMV Pr IC50; --- = No quantifiable inhibition. In outline: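 Manual kinetic fluorescence assay on HCMV Pr using the tetrapeptide Ac-tBG-tBG-Asn(NMe2)-Ala carrying an ACC fluorophore, with ex/em 380/460 nm. Activity was followed over a dilution series of test compound to determine the IC50.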

For another assay, the target named is KSHV Pr (Human herpesvirus 8 type P, UniProt Q2HRB6). Description: Dose-response kinetic assay of KSHV Pr with fluorogenic P6R substrate. It is filed as biochemical. The conditions noted are these: read-out: KSHV Pr IC50. Summed up:
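Manual kinetic dose-response assay on KSHV Pr with the P6R substrate Ac-Pro-Val-Tyr-tBG-Leu-Gln-Ala-(rhodamine110)-dPro, read in a plate reader at ex/em 485/530 nm. IC50 was taken from dose-response curves of enzymatic activity; reported values are means.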

Experimental findings from paper PMC4838516 (ChemMedChem, 2016) are described below.

A word on the IC50: it is the concentration needed to halve the response being measured.

Molecules are shown by their SMILES. Read-outs that look alike come from different tables or passages of the source.

Sequence of KSHV Pr (Q2HRB6 1-230): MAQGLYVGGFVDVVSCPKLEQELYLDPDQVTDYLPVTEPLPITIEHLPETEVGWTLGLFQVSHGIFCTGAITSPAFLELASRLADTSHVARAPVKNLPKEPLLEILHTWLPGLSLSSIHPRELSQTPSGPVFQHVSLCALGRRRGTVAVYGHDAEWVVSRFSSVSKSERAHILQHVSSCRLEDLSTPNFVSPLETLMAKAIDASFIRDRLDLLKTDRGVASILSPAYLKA
Sequence of HCMV Pr (P16753 1-256): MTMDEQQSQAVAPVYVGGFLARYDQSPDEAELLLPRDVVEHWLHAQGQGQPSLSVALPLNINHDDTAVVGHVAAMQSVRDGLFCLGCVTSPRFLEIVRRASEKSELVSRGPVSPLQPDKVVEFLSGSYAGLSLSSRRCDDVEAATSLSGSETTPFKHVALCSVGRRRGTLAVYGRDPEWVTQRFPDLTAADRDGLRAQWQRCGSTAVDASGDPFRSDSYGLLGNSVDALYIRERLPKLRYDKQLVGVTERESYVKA

On to `Nc1nc(-c2ccccc2)cs1` [Fragment 20], for which the IC50 at HCMV Pr is greater than 500 µM; at KSHV Pr, greater than 1000 µM; at KSHV Pr (P6R rhodamine110 substrate), greater than 500 µM.
